Assay results reported in PubChem BioAssay AID493091 (Sanford-Burnham Center for Chemical Genomics, 2011).
Screen size: about 340,000 compounds; about 3,000 (0.88%) were called active. Shown is part of a subset that was picked to be rich in actives. A number with no mark means an inactive call.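 How the source made its calls: active means inhibition above about 50% at 20 µM (limit read from the data); inactive means the rest.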 Non-standard residues stand in square brackets, D forms with d. Residues, ends and D or L forms follow the SMILES beside them. ξ: configuration not given here. ξM = CSCCC(N)C(=O)O

Molecular target: Carboxy-terminal domain RNA polymerase II polypeptide A small phosphatase 1 (Homo sapiens) (UniProt Q9GZU7)
Test: inhibition of human SCP1 dephosphorylation activity – biochemical, colorimetric, uHTS, primary screen (AID 493091);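 further: plate controls were DMSO wells with enzyme for no effect and wells lacking enzyme for full effect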
Conditions: Recombinant Scp1, phosphopeptide, malachite green phosphate absorbance; at 20 µM; hits give high values
Outline: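 System: truncated SCP-1 phosphatase (76-261aa); medium: Tris acetate buffer pH 5.5 with MgCl2 and Tween-20; incubation: 45 min room-temperature reaction, 5 min colour, 30 min stabiliser; compound: single 20 µM dose, 1% DMSO; reagent: Phosphorylated 17-residue peptide substrate; read-out: % inhibition at 20 µM; technique: colorimetric free-phosphate detection, absorbance 630 nm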

Carboxy-terminal domain RNA polymerase II polypeptide A small phosphatase 1 (Homo sapiens), sequence (Q9GZU7 76-261 limits assumed): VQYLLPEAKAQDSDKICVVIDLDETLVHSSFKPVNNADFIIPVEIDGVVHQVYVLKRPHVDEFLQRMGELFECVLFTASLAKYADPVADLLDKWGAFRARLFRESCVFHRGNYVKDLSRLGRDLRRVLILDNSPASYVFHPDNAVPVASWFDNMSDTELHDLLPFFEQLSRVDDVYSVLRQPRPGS

| SMILES | inhibition |
| --- | --- |
| Cc1c(Cl)c([N+](=O)[O-])nn1CCCC(=O)NC(C)c1ccccc1 (stereo not given) | -27.1% |
| CCCc1cc(=O)[nH]c(SCC(=O)Nc2ccc(C(=O)Nc3ccccc3OC)cc2)n1 | -2.71% |
| COc1ccc(C2C3=C(OC(C)=O)c4ccccc4C3=Nc3c2c(=O)n(C)c(=O)n3C)cc1 (stereo not given) | -10.3% |
| Cc1ccc(C(=O)OCC(=O)NCc2ccc3c(c2)OCO3)s1 | -4.92% |
| COc1ccc(N2CCN(C(=O)CSc3nc4cc(OC)c(OC)cc4cc3C#N)CC2)cc1 | 67.5% (active) |
| CC1C(=O)NC(=O)C1c1ccccc1 (stereo not given) | -3.27% |
| S=C(NCCCc1ccccc1)Nc1ccc(Br)cc1 | -8.32% |
| CC1=NN(C(=O)CCc2ccccc2O)C(O)(C(F)(F)F)C1 (stereo not given) | 63% (active) |
| O=C(NN=Cc1ccccc1O)NN=Cc1ccccc1O | 85.7% (active) |
| Cc1nnc(SCc2cccc(Cl)c2)n(N)c1=O | -7.11% |
| Cc1ccc(C(=O)NNC(=O)c2cc3cc4ccccc4nc3s2)cc1 | 83.1% (active) |
| CCCCCN1CC(O)=C(c2ccccc2)C1=N | -2.2% |
| CC(=O)c1ccc(NC(=O)CSc2nc3ccccc3c(=O)n2CCCN2CCOCC2)cc1 | -7.5% |
| Cc1c(CCC(=O)O)c(=O)oc2cc(OCc3ccc(Br)cc3)ccc12 | 53.3% (active) |
| CCN(CC)S(=O)(=O)c1ccc(N2CCOCC2)c(NC(=O)C2COc3ccccc3O2)c1 (stereo not given) | -9.66% |
| Cc1cc(/C=C2\SC(=Nc3ccc(N4CCOCC4)cc3)N(C)C2=O)c(C)n1-c1cccnc1 | -4.38% |
| O=C(O)c1ccc(NS(=O)(=O)c2cccc3nsnc23)cc1 | -2.95% |
| COc1cccc(CNCc2ccc3c(c2)OCO3)c1 | -9.52% |
| CCN(Cc1cc2cc(C)ccc2[nH]c1=O)S(=O)(=O)c1ccccc1 | -4.68% |
| COCCCn1c(Cc2csc(Nc3cccc(Cl)c3)n2)nnc1SCC(=O)OC1CCCCC1 | 58.9% (active) |
| COc1ccc(NS(=O)(=O)c2ccc(N3CCN(CCO)CC3)c([N+](=O)[O-])c2)cc1 | -2.43% |
| O=C(CCC(=O)N/N=C/c1ccc(Br)o1)N/N=C/c1ccc(Br)o1 | 55% (active) |
| Cc1cc(C)nc(SCc2cn3c(C)cc(C)nc3n2)n1 | -3.52% |

| SMILES | inhibition |
| --- | --- |
| C=C1c2cccc(OC)c2O[C@H](C(=O)OCC)[C@@H]1CCCCCC | 101% (active) |
| CS(=O)(=O)C1=NN2C(=N)/C(=C\c3ccc(OCCOc4ccccc4)cc3)C(=O)N=C2S1 | 50.3% (active) |
| COc1ccc2oc(C(=O)NCC(Cc3ccccc3)N(C)C)c(C)c2c1 (stereo not given) | -2.96% |
| Cc1ccc(NC(=O)C(=O)NCc2ccco2)c(C)c1 | -2.49% |
| CN(C(=O)CSc1nnc(-c2c[nH]c3ccccc23)o1)C1CCS(=O)(=O)C1 (stereo not given) | -5.57% |
| COc1ccc(NC(=O)N(C)C[C@H]2Oc3ccc(NC(=O)C4CC4)cc3C(=O)N([C@H](C)CO)C[C@@H]2C)cc1 | 67.9% (active) |
| CNS(=O)(=O)c1cccc(C(=O)OCC(=O)N2c3ccccc3NC(=O)C2(C)C)c1 | 51% (active) |
| COCCn1c(C)cc(C(=O)COC(=O)CNC(=O)c2ccco2)c1C | -7.15% |
| C[C@H](NC(=O)c1nc[nH]c1C(=O)NCC(=O)OC(C)(C)C)C(=O)OCc1ccccc1 | -3.03% |
| Cc1ccc(S(=O)(=O)NCC(C)NS(C)(=O)=O)cc1 (stereo not given) | -4.62% |
| Cc1nnc2n1N=C(c1ccc3c(c1)NC(=O)CO3)CS2 | -2.49% |
| CC1CC(C)CN(S(=O)(=O)c2cccc3nonc23)C1 (stereo not given) | -1.81% |
| CC1CN(S(=O)(=O)c2ccccc2)C(C)CN1S(=O)(=O)c1ccccc1 (stereo not given) | 15.5% |
| CN(CC(=O)NCCc1ccccn1)S(=O)(=O)c1ccc(Cl)cc1 | -6.06% |
| COCCC(=O)N1CCC(Oc2ccc(C(=O)NCc3ccon3)cc2)CC1 | -1.77% |
| O=C(N/N=C/c1ccc(Br)o1)c1cncc(Br)c1 | 0.65% |
| CCOc1ccc(N(CC(=O)OC)S(=O)(=O)c2c(C)noc2C)cc1 | -4.21% |
| CS(=O)(=O)NCc1ccc(C(=O)NCc2ccccc2)cc1 | -6.79% |
| N#CCCN1CCN(S(=O)(=O)c2ccc(S(=O)(=O)NC3CCCCC3)cc2)CC1 | -9.7% |
| COc1ccc2[nH]c(C(=O)N3CCN(C)CC3)c(C)c2c1 | -4.55% |
| Cc1c(-c2nn(C)c(=O)c3ccccc23)oc2ccc(F)cc2c1=O | 3.62% |
| COc1ccc(NC2CCCN(C(=O)c3ccncc3)C2)cc1 (stereo not given) | 3.08% |
| N/C(=N\OC(=O)N1c2ccccc2Sc2ccccc21)c1ccc(Br)cc1 | 69% (active) |

| SMILES | inhibition |
| --- | --- |
| Cc1ccc(N2C(=O)N3[C@@H]4c5ccccc5OC[C@@H]4[C@@H](c4ccccc4)[C@@]3(C)C2=O)cc1 | -17.6% |
| CCOC(=O)CCCCCC(=O)Nc1ccc2c(c1)CC(=O)N([C@@H](C)CO)C[C@H](C)[C@@H](CN(C)Cc1ccccc1)O2 | -4.43% |
| COc1cccc2cc(C(=O)N(C)C)c(=O)oc12 | -2.27% |
| CCOC(=O)C1CCCN(C(=O)c2ccc(CS(=O)(=O)c3ccc(Br)cc3)o2)C1 (stereo not given) | 5.99% |
| COc1cc(/C=C/C2=CC(C)(C)NC(=S)N2)cc(OC)c1OC | 83.9% (active) |
| COC(=O)CNC(=O)C(CCSC)NC(C)=O (stereo not given) (Ac-[ξM]-Gly-OMe) | 50.3% (active) |
| O=C(CN1C(=O)COc2ccc(Cl)cc21)N1CCOCC1 | 3.98% |
| Cc1cc(C)nc(NS(=O)(=O)c2ccc(N3C(=O)C4CCCCC4C3=O)cc2)n1 (stereo not given) | -3.6% |
| CC(=O)c1sc2nc(SCC(=O)N3CCCCC3)[nH]c(=O)c2c1C | 7.94% |
| N#CC1=C(SCc2ccc(C#N)cc2)N=C(N)C(c2nc(-c3ccccc3)cs2)C12CCCCC2 (stereo not given) | -1.99% |
| O=C(O)c1cccc(NC(=O)c2cc(-c3cccc(Cl)c3)nc3ccccc23)c1 | 5.17% |
| Cc1cc2occ(CC(=O)NNC(=O)c3ccccc3F)c2cc1C | -10.5% |
| CCOc1ccc2nc(N(CCCN(C)C)C(=O)c3ccc(C(=O)c4ccccc4)cc3)sc2c1 | 65% (active) |
| CNc1[nH]ncc1[N+](=O)[O-] | -7.97% |
| CS(=O)(=O)N(CC(=O)NCc1ccco1)c1ccc2c(c1)OCO2 | 17.7% |
| COc1ccccc1N(C)C(=O)c1cc(S(=O)(=O)N2CCc3ccccc32)cn1C | -4.84% |
| Cc1ccc(/C=C/C(=O)Nc2cc(S(=O)(=O)N3CCCCCC3)ccc2OCC(F)(F)F)o1 | -9.11% |
| COc1ccc(NC(=O)COC(=O)c2n[nH]c3ccccc23)c(OC)c1 | -9.82% |
| O=C(NCc1cccc(Cl)c1)C1CCN(c2nnc(N3CCCC3=O)s2)CC1 | -6.55% |
| Cc1cccc(-[n+]2c(-c3cccc(Br)c3)[nH]c3nc4ccccc4nc32)c1 | -8.9% |
| CCNc1nc(NC(C)C)nc(OCCOC(=O)c2ccccc2)n1 | 2.19% |
| COc1ccc(S(=O)(=O)N2CCN(C(=O)c3cc(C)oc3C)CC2)cc1 | -8.28% |
| CN(CC(=O)Nc1ccc(Cl)cc1)C(=O)CNC(=O)c1ccc2ccccc2c1 | -10% |

| SMILES | inhibition |
| --- | --- |
| O=CN1CCN(C(=O)c2ccc3c(c2)OCO3)CC1 | -4.58% |
| O=C(CSc1nnc(N2CCOCC2)n1-c1cccc(F)c1)N1CCN(c2ccccn2)CC1 | -3.89% |
| O=C1c2ccccc2S(=O)(=O)N1Cc1c(F)cccc1Cl | -6.43% |
| O=C(COC(=O)C12CC3CC(CC(C3)C1)C2)NCc1ccco1 | 11.5% |
| O=c1[nH]n(-c2ccc([N+](=O)[O-])cc2)c(=O)c2ccccc12 | 52.1% (active) |
| COC(=O)CSc1ccc2nnc(CCNS(=O)(=O)c3ccc(C)cc3)n2n1 | -10.5% |
| O=C(COC(=O)c1ccc(F)cc1F)Nc1ncccn1 | 87% (active) |
| COc1c(Br)cc2c(C)c(C(=O)N3CCOCC3)oc2c1Br | -4.18% |
| O=S(=O)(c1ccc(Br)c2ccccc12)N1CCOCC1 | -7.33% |
| O=C(NCCN1C(=O)S/C(=C\c2cccnc2)C1=O)c1cccc(OC(F)F)c1 | -7.82% |
| COCCOC(=O)C1=C(C)NC(=O)NC1c1cc2c(cc1Br)OCO2 (stereo not given) | -6.54% |
| CC1C(=O)C(C)C(c2ccc(O)cc2)NC1c1ccc(O)cc1 (stereo not given) | -7.74% |
| CCOC(=O)c1c(NC(=O)CNC2CCCc3ccccc32)sc(C(N)=O)c1C (stereo not given) | -9.44% |
| Cc1ccc(NC(=S)N2CCN(c3ncccn3)CC2)cc1C | 4.95% |
| Cc1ccc(C)c(NC(=S)NNC(=S)Nc2ccc(C(C)C)cc2)c1 | 3.22% |
| NC(=O)C1=C[C@H](c2csc3ccccc23)C[C@H](OCc2ccc(CO)cc2)O1 | -0.48% |
| Cc1ccc2nc3c(cc(C(=O)NCCc4ccccc4)c(=N)n3CC3CCCO3)c(=O)n2c1 (stereo not given) | 1.78% |
| CCOc1ccc(S(=O)(=O)N/N=C(\C)c2ccc(Cl)c(Cl)c2Cl)cc1 | -6.85% |
| COc1ccc(CNC(=O)COc2cccnc2[N+](=O)[O-])cc1 | -6.82% |
| CCC(C)N1CC(=O)N2Cc3[nH]c4ccccc4c3C[C@H]2C1=O (stereo not given in full) | -3.96% |
| COc1ccc(OC)c(NC(=O)CSc2nc(N)c(-c3ccccc3)c(=O)[nH]2)c1 | 3.19% |
